Source: ChEMBL document CHEMBL3875231, “From Dynamic Combinatorial Chemistry to in Vivo Evaluation of Reversible and Irreversible Myeloperoxidase Inhibitors” (ACS Med Chem Lett, 2017)
Activity calls are given as the source filed them. The rule behind the calls is not given here.

Tests used:
[1] = biological target: T1, Myeloperoxidase (Homo sapiens) (UniProt P05164); assay: (§1) Inhibition of human MPO; set-up: concentration or dose not given beside the values; conditions: concentration not given here
T1 sequence (whole entry): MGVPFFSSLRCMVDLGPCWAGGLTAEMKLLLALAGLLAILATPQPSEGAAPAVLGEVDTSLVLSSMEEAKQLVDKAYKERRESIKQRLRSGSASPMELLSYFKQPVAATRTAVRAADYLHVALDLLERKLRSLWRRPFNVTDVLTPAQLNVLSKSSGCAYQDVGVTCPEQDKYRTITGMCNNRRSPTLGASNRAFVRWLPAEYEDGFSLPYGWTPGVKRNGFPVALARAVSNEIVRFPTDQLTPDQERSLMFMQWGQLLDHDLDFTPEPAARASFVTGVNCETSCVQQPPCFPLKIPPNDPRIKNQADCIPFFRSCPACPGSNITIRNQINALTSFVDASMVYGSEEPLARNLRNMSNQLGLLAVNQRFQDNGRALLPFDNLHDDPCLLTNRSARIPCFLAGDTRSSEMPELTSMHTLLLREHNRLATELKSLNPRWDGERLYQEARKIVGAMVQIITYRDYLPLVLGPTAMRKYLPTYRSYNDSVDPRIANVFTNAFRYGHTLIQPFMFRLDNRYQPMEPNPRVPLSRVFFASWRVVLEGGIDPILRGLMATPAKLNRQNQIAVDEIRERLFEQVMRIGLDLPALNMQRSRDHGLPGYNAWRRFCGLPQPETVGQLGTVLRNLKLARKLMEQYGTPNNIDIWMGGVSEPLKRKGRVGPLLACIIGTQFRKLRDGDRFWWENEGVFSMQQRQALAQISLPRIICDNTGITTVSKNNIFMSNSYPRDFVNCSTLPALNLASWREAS

Myeloperoxidase [2] = biological target: T2, Myeloperoxidase (Homo sapiens, UniProt P05164); assay: as §1
T2 sequence (P05164 whole entry): T1 sequence (whole entry)

[3] = biological target: T1, Myeloperoxidase (Homo sapiens); assay: Inhibition of human MPO assessed as residual activity in presence of H2O2; set-up: concentration or dose not given beside the values
Outline: (§2)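 Ligand and MPO were mixed with or without H2O2, then diluted 100-fold, and the residual enzymatic activity was measured. An H2O2-alone mixture served as control.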

[4] = biological target: T1, Myeloperoxidase (Homo sapiens); assay: Inhibition of human MPO assessed as residual activity in absence of […]; set-up: concentration or dose not given beside the values; outline: as §2
[5] = biological target: T1, Myeloperoxidase (Homo sapiens); assay: Inhibition of human MPO assessed as rate constant for reduction of PorFe(4)=O to PorFe(4)-OH in presence of H2O2 by stopped-flow method
[6] = biological target: T1, Myeloperoxidase (Homo sapiens); assay: Inhibition of human MPO assessed as soret band formation at 429 nanometer in presence of H2O2 by stopped-flow method
[7] = biological target: T1, Myeloperoxidase (Homo sapiens); assay: Reversible inhibition of human MPO assessed as rate constant for reduction of PorFe(4)-OH to ferric MPO in presence of H2O2 by stopped-flow method
Rattus norvegicus [8] = assay: Ex vivo inhibition of MPO activity in peritoneal exudate of Wistar albino rat model of carrageenan-induced inflammation assessed as reduction in H2O2-dependent oxidation of TMB at 10 mg/kg, iv measured after 24 hrs; type: functional, organism-based
Outline: (§3)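 Male Wistar Han rats had inflammation induced by intraperitoneal carrageenan, then received ligand at 10 mg/kg intravenously. Peritoneal liquid was collected. MPO concentration was measured at 24 h, and MPO activity at 24 h and at 48 h after drug administration. Comparators were carrageenan-only rats and reference rats not treated with carrageenan.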

Myeloperoxidase [9] = biological target: T2, Myeloperoxidase; assay: Irreversible inhibition of MPO (unknown origin)
Outline: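 MPO was preincubated with ligand, with or without H2O2, alongside an H2O2-alone control. The mixture was then diluted 100-fold, residual enzymatic activity was measured, and inactivation was expressed as percent loss of activity.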

[10] = biological target: T1, Myeloperoxidase (Homo sapiens); assay: Irreversible inhibition of human MPO in presence of H2O2 by stopped-flow method
Rattus norvegicus [11] = assay: Anti-inflammatory activity in Wistar albino rat assessed as inhibition of carrageenan-induced MPO release at 10 mg/kg, iv measured after 24 hrs by ELISA; type: functional, organism-based; outline: as §3
Rattus norvegicus [12] = assay: Ex vivo inhibition of MPO activity in peritoneal exudate of Wistar albino rat model of carrageenan-induced inflammation assessed as reduction in H2O2-dependent oxidation of TMB at 10 mg/kg, iv measured after 48 hrs; type: functional, organism-based; outline: as §3

SMILES | inhibition [1] [%] | IC50 (Myeloperoxidase [2]) [nM] | Activity [3] [%] | Activity [4] [%] | K [5] [×10⁵ /M/s] | inhibition [6] | K [7] [M⁻¹ s⁻¹] | inhibition (Rattus norvegicus [8]) | IC50 (Myeloperoxidase [9]) [nM] | inhibition [10] | inhibition (Rattus norvegicus [11]) | inhibition (Rattus norvegicus [12])
CN(C)c1ccc(/C=N/Nc2nncc3ccccc23)cc1 | 100 | 80 | 92 | 93 | 7.1 | Active | 89.3 | Active | – | – | – | –
NNc1nncc2ccccc12 [HYDRALAZINE] | 61 | 900 | 19 | 92 | 7.1 | – | – | – | 900 | – | – | –
O=C(N/N=C/CO)c1ccncc1 | – | > 5000 | 94 | 100 | – | – | – | – | – | – | – | –
CN(C)c1ccc(/C=N/NC(=O)c2ccncc2)cc1 [N'-(4-DIMETHYLAMINOBENZYLIDENE)ISONICOTINOHYDRAZIDE] | 100 | 1620 | 93 | 91 | – | – | – | – | – | – | – | –
COc1cc(/C=N/Nc2nncc3ccccc23)ccc1O | 82 | 340 | 22 | 87 | 2.8 | – | – | – | – | Active | – | –
COc1ccc(/C=N/Nc2ccc(F)cc2)cc1O | 91 | 1130 | 92 | 81 | – | – | – | – | – | – | – | –
COc1cc(/C=N/NC(=O)c2ccncc2)ccc1O [FTIVAZIDE] | 82 | 460 | 91 | 96 | – | – | – | – | – | – | – | –
COc1ccc(/C=N/Nc2nncc3ccccc23)cc1O | 91 | 150 | 25 | 93 | – | – | – | Active | – | – | Active | Active
NNc1ccc(F)cc1 | 61 | > 5000 | 98 | 103 | – | – | – | – | – | – | – | –
Cc1ccc(NN)cc1 | 61 | – | – | – | – | – | – | – | – | – | – | –
OC/C=N/Nc1ccc(F)cc1 | – | > 5000 | 97 | 107 | – | – | – | – | – | – | – | –
NNc1cccc2ccccc12 | 61 | – | – | – | – | – | – | – | – | – | – | –
COc1ccc(/C=N/NC(=O)c2ccncc2)cc1O | 91 | 430 | 87 | 88 | – | – | – | – | – | – | – | –
CN(C)c1ccc(/C=N/Nc2ccc(F)cc2)cc1 | 100 | 3100 | 84 | 87 | – | – | – | – | – | – | – | –
COc1cc(/C=N/Nc2ccc(F)cc2)ccc1O | 82 | 1200 | 98 | 89 | – | – | – | – | – | – | – | –
OC/C=N/Nc1nncc2ccccc12 | – | 110 | 18 | 82 | 3.3 | – | – | Active | – | Active | – | Active
NNC(=O)c1ccncc1 [ISONIAZID] | 61 | 4700 | 64 | 98 | – | – | – | – | 5000 | – | – | –
